Reference: ChEMBL document CHEMBL3351342, “Synthesis and biological evaluation of phenoxyacetic acid derivatives as novel free fatty acid receptor 1 agonists” (Bioorg Med Chem, 2015)
Activity calls are given as the source filed them. The rule behind the calls is not given here.

Tests used:
[1] = target: T1, Free fatty acid receptor 1 (Homo sapiens, UniProt O14842); assay: Agonist activity at human FFA1 expressed in CHO cells assessed as ratio of increase in intracellular Ca2+ concentration in compound treated cells at 100 nM to vehicle-treated cells by Fluo-4 AM based fluorescence assay; assay type: functional, cell-based
In short: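 Same Fluo-4 Ca2+ flux format in CHO cells stably expressing human FFA1. Single screening concentration of 100 nM. Activity expressed as A/B, the Ca2+ increase in compound-treated wells divided by that in vehicle-treated wells. Three independent experiments.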

[2] = Oral bioavailability in Sprague-Dawley rat at 1 mg/kg; assay type: ADME, organism-based; settings: in vivo
In short: (§1)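 Fasted male SD rats (n = 3). Dosed 1 mg/kg iv (0.5 mg/mL, 2 mL/kg) or 1 mg/kg po (1 mg/mL, 1 mL/kg), both in 0.5% methylcellulose. Tail-vein blood in EDTA sampled from 5 min to 36 h. Plasma proteins precipitated with acetonitrile containing internal standard, then analysed by LC-MS/MS. Parameters derived from mean concentrations at each time point.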

[3] = Tmax in Sprague-Dawley rat at 1 mg/kg, po; assay type: ADME, organism-based; set-up: dose 1 mg/kg, route oral; settings: in vivo; in short: as §1
Mus musculus [4] = assay: Antihyperglycemic effect in type 2 diabetic C57BL/6 mouse assessed as reduction in blood glucose level at 30 to 100 mg/kg, po; assay type: functional, organism-based
In short: (§2)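 Type 2 diabetes model: male C57BL/6 mice on high-fat diet (45% fat) for 4 weeks, STZ 80 mg/kg ip, then high-fat diet for another 4 weeks. Fasting glucose ≥11.1 mmol/L counted as diabetic. Mice fasted 12 h and randomized by weight and glucose (n = 6). Single oral dose of 30–100 mg/kg in 0.5% methylcellulose given 30 min before an oral glucose load of 1 g/kg. Glucose read by strip to 120 min; AUC0–120 min; mean ± SD.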

[5] = Cmax in Sprague-Dawley rat at 1 mg/kg, po; assay type: ADME, organism-based; set-up: dose 1 mg/kg, route oral; settings: in vivo; in short: as §1
[6] = AUC (0 to 8 hrs) in Sprague-Dawley rat at 1 mg/kg, po; assay type: ADME, organism-based; set-up: time < 8 hr, dose 1 mg/kg, route oral; settings: plasma; in short: as §1
[7] = Clearance in Sprague-Dawley rat at 1 mg/kg, iv; assay type: ADME, organism-based; set-up: dose 1 mg/kg, route intravenous; settings: in vivo; in short: as §1
Mus musculus [8] = assay: Hypoglycemic effect in ICR mouse assessed as reduction in glucose AUC (0 to 120 mins) at 20 mg/kg, po dosed 30 mins before oral glucose challenge by oral glucose tolerance test; assay type: functional; set-up: scale not given: the % may be the effect or the level left
In short: (§3)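 Male ICR mice, 10 weeks old, fasted 12 h and randomized (n = 6). Single oral dose of 20 mg/kg as a suspension in 0.5% methylcellulose (1.0 mL/kg), given 30 min before an oral glucose load of 2 g/kg (20% solution). Blood glucose read by test strip at −30, 0, 15, 30, 60 and 120 min. AUC0–120 min calculated; mean ± SEM.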

Mus musculus [9] = assay: Hypoglycemic effect in ICR mouse assessed as improvement in glucose intolerance at 20 mg/kg, po dosed 30 mins before oral glucose challenge by oral glucose tolerance test; assay type: functional, organism-based; set-up: dose 20 mg/kg; in short: as §3
Mus musculus [10] = assay: Antihyperglycemic effect in type 2 diabetic C57BL/6 mouse assessed as reduction in blood glucose level at 60 mg/kg, po administered as single dose; assay type: functional, organism-based; set-up: dose 60 mg/kg; in short: as §2
[11] = Half life in Sprague-Dawley rat at 1 mg/kg, iv; assay type: ADME, organism-based; set-up: dose 1 mg/kg, route intravenous; settings: in vivo; in short: as §1
[12] = Half life in Sprague-Dawley rat at 1 mg/kg, po; assay type: ADME, organism-based; set-up: dose 1 mg/kg, route oral; settings: in vivo; in short: as §1
[13] = Volume of distribution in Sprague-Dawley rat at 1 mg/kg, iv; assay type: ADME, organism-based; set-up: dose 1 mg/kg, route intravenous; settings: in vivo; in short: as §1
[14] = target: T1, Free fatty acid receptor 1; assay: Agonist activity at human FFA1 expressed in CHO cells assessed as increase in intracellular Ca2+ concentration by Fluo-4 AM based fluorescence assay; assay type: functional, cell-based
In short: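 CHO cells stably expressing human FFA1 (NM_005303), 30,000 cells/well, cultured overnight at 37 °C in 5% CO2. Loaded with 2.5 µg/mL Fluo-4 AM and 2.5 mmol/L probenecid in HBSS for 90 min at 37 °C, washed, then held 10 min in HBSS with probenecid. Ca2+ rise after adding compound at various concentrations read by fluorimetry. EC50 from curve fitting, mean of three determinations.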

T1 sequence (O14842 whole entry): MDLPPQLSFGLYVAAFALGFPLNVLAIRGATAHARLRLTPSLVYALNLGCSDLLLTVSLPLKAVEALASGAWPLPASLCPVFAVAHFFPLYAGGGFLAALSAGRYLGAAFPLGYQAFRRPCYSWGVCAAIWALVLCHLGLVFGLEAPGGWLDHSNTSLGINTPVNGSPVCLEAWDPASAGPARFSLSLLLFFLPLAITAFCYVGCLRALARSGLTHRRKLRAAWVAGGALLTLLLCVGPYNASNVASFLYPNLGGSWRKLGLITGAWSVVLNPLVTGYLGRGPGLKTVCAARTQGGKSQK

Row | SMILES | Ratio [1] | Activity (Mus musculus [9]) | EC50 [14] | further results
1 | COc1cc(OCc2cccc(-c3c(C)cc(OCCCS(C)(=O)=O)cc3C)c2)ccc1OCC(=O)O | 2.02 |  |  | 
2 | COc1cc(OCc2cccc(-c3c(C)cc(OCCCS(C)(=O)=O)cc3C)c2)ccc1OC(C)(C)C(=O)O | 1.81 |  |  | 
3 | Cc1cc(OCCCS(C)(=O)=O)cc(C)c1-c1cccc(COc2ccc(OCC(=O)O)c(F)c2)c1 | 6.42 | Active | 62.3 nM | bioavailability [2]: 63%; Tmax [3]: 1 h; Activity (Mus musculus [4]): Dose-dependent effect; Cmax [5]: 1170 ng/mL; AUC(0-t) at 8 h [6]: 5340 ng·h/mL; clearance [7]: 1.83 mL/min/kg; Activity (Mus musculus [8]): 31%; Activity (Mus musculus [10]): Active; half-life [11]: 4.15 h; half-life [12]: 3.27 h; Vd [13]: 0.26 L/kg
4 | Cc1cc(OCCCS(C)(=O)=O)cc(C)c1-c1cccc(COc2ccc(OC(C)(C)C(=O)O)c(Cl)c2)c1 | 3.04 |  |  | 
5 | CCc1cc(OCc2cccc(-c3c(C)cc(OCCCS(C)(=O)=O)cc3C)c2)ccc1OC(C)(C)C(=O)O | 1.48 |  |  | 
6 | Cc1cc(OCCCS(C)(=O)=O)cc(C)c1-c1cccc(COc2ccc(OC(C)(C)C(=O)O)c(F)c2)c1 | 3.06 |  |  | 
7 | Cc1cc(OCc2cccc(-c3c(C)cc(OCCCS(C)(=O)=O)cc3C)c2)ccc1OCC(=O)O | 5.64 | Active | 153 nM | 
8 | CCc1cc(OCc2cccc(-c3c(C)cc(OCCCS(C)(=O)=O)cc3C)c2)ccc1OCC(=O)O | 3.19 |  |  | 
9 | Cc1cc(OCCCS(C)(=O)=O)cc(C)c1-c1cccc(COc2ccc(OCC(=O)O)c(Cl)c2)c1 | 6.18 | Active | 92.6 nM | 
10 | CCC(Oc1ccc(OCc2cccc(-c3c(C)cc(OCCCS(C)(=O)=O)cc3C)c2)cc1)C(=O)O (configuration not stated) | 3.04 |  |  | 
11 | Cc1cc(OCc2cccc(-c3c(C)cc(OCCCS(C)(=O)=O)cc3C)c2)cc(C)c1OC(C)(C)C(=O)O | 1.6 |  |  | 
12 | Cc1cc(OCCCS(C)(=O)=O)cc(C)c1-c1cccc(COc2ccc3c(c2)OC[C@H]3CC(=O)O)c1 |  | Active |  | Activity (Mus musculus [8]): 29.3%
13 | Cc1cc(OCCCS(C)(=O)=O)cc(C)c1-c1cccc(COc2ccc(OCC(=O)O)cc2)c1 | 6.04 | Active | 121 nM | 
14 | Cc1cc(OCCCS(C)(=O)=O)cc(C)c1-c1cccc(COc2ccc(OC(C)(C)C(=O)O)cc2)c1 | 2.45 |  |  | 
15 | Cc1cc(OCCCS(C)(=O)=O)cc(C)c1-c1cccc(COc2ccc(OC(C)C(=O)O)cc2)c1 (configuration not stated) | 4.04 | Active | 389 nM | 
